Reference: article PMC4335298 (Genes & Development, 2015)
One block for each molecule: values may come before it.

How the values were obtained:
[1] = molecular target: hTLX (construct of the size exclusion chromatography not stated) (human) (UniProt Q9Y466); assay: SEC
[2] = Size exclusion chromatography of hTLX
[3] = system: Gal4 transcriptional activity; assay: Gal4 reporter repression assay with Gal4-fused receptor LBDs; assay type: cell-based; details: Gal4-fused receptor LBD, cell reporter assay, AD293 cells
Method in brief: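 AD293 cells were cotransfected with Gal4-DBD fusions of the hTLX LBD (residues 182–385; H12 deletion residues 182–371) or the dTLX LBD (residues 229–472), wild type or mutant, plus a luciferase reporter. Repression fold is RLU with Gal4 alone relative to RLU with the Gal4-receptor fusion. Expression was checked by anti-Gal4 Western blot. Values are SD, n = 3, with at least two repeats, and groups were compared by two-tailed Student's t-test.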

[4] = system: SHP full-length (NP_035980); assay: Coimmunoprecipitation with SHP; assay type: binding, mouse; details: Co-IP, Flag/HA fusions, Western blot

Molecule: hTLX (construct of the size exclusion chromatography not stated) (from UniProt Q9Y466-1 1-385) (natural protein)
stoichiometry N [1]: 2

Molecule: hTLX: human TLX (NP_003260)
Oligomeric state in solution [2]: formed a dimer in solution

Repressor activity (in words) [3]: compromised its repressor activity
B1: COUP-TF2∆H12: human COUP-TF2 residues 76–258, helix H12 deleted (protein, UniProt P24468 76-258, looked up, fragment)
chain: HIECVVCGDKSSGKHYGQFTCEGCKSFFKRSVRRNLSYTCRANRNCPIDQHHRNQCQYCRLKKCLKVGMRREAVQRGRMPPTQPTHGQFALTNGDPLNCHSYLSGYISLLLRAEPYPTSRFGSQCMQPNNIMGIENICELAARMLFSAVEWARNIPFFPDLQITDQVALLRLTWSELFVLNAA
modifications: ligand-binding domain, H12 deleted

B2: Atrophin-2: Atrophin-2 (NP_001036046, residues 1087–1566) (protein)
chain: AAKASSSAHEGRLSDPQLSGPGHMRPSFEPPPTTIAAVPPYIGPDTPALRTLSEYARPHVMSPTNRNHPFYMPLNPTDPLLAYHMPGLYNVDPTIRERELREREIREREIRERELRERMKPGFEVKPPELDPLHPATN
modifications: left off: Gal4 DNA-binding domain, end not stated, kept
Interaction with SHP [4]: able to interact
